# Measurements reported in ChEMBL document CHEMBL1135662, “Effects of isoprenoid analogues of SDB-ethylenediamine on multidrug resistant tumor cells alone and in combination with chemotherapeutic drugs” (J Med Chem, 2002).
# Where a name gives a salt, the structure may show the parent alone.
# Assays:
# [1] = Index of sensitisation (IS)in presence of ADM and HET-SR-2SC-LNM; assay type: functional
# Method in brief: (§1)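 HET-SR-2SC-LNM or 2SC/20 cells exposed for 72 h to a vinblastine or adriamycin dose series, alone or with modulator at 5 µM. IC50 by MTT (540 nm). IS is the mean IC50 with the drug alone divided by the mean IC50 with drug plus modulator. Four repeats.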
# Homo sapiens [2] = species: Homo sapiens; test: Cytotoxicity against cell line mS/0.5 and pgp determined by MTT test; assay type: functional
# [3] = Index of sensitisation (IS)in presence of VBL and HET-SR-2SC-LNM; assay type: functional; method in brief: as §1
# [4] = Index of sensitisation (IS)in presence of ADM and 2SC/2O; assay type: functional; method in brief: as §1
# [5] = Cytotoxicity against cell line 2SC/20 determined by MTT test; details: Mesocricetus auratus
# [6] = Cytotoxicity against cell line […] and MRP determined by MTT test; assay type: functional; details: Homo sapiens
# Method in brief: (§2)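 MTT assay after 72 h exposure, in duplicate. Human lung carcinoma COR L23/P and its adriamycin-selected MRP-mediated subline COR L23/R seeded at 5×10^3 per 200 µL. K562 leukemia cells and K562 transduced with human MDR1 (not drug-selected) seeded at 3×10^4 per 200 µL. MTT 3 h, read at 540 nm. Mean ± SE of three experiments.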
# Homo sapiens [7] = species: Homo sapiens; test: Cytotoxicity against cell line mS determined by MTT test; assay type: functional
# [8] = Cytotoxicity against cell line McA RH 7777 determined by MTT test; assay type: functional; details: Rattus norvegicus, McA-RH7777
# [9] = Cytotoxicity against cell line COR/L23P determined by MTT test; assay type: functional; details: Homo sapiens; method in brief: as §2
# [10] = Index of sensitisation (IS)in presence of VBL and 2SC/2O; assay type: functional; method in brief: as §1
# [11] = Cytotoxicity against cell line HET-SR-2SC-LNM determined by MTT test; details: Mesocricetus auratus
# [12] = Cytotoxicity against cell line McA RH 7777/0.4 and Pgp determined by MTT test; assay type: functional; details: Rattus norvegicus, McA-RH7777
# K562 [13] = test: Cytotoxicity against cell line K562 determined by MTT test; assay type: functional, cell-based; details: Homo sapiens
# Method in brief: as §2, with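 “200 µL. Non-fibroblast lines grown in RPMI-1640 with 5% FBS. MTT 3” for “200 µL. MTT 3”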
# K562 [14] = test: Cytotoxicity against cell line K562i/S9 and pgp determined by MTT test; assay type: functional, cell-based; details: Homo sapiens
# Method in brief: as §2, with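 “200 µL. Non-fibroblast lines grown in RPMI-1640 with 5% FBS. MTT 3” for “200 µL. MTT 3”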
# [15] = Inhibitory concentration against the growth of 2SC/20 cell line after 72 hr of drug exposure by MTT test; details: Mesocricetus auratus
# [16] = Inhibitory concentration against the growth of HET-SR-2SC-LNM cell line after 72 hr of drug exposure by MTT test; details: Mesocricetus auratus
# [17] = Intracellular uptake of drug in presence of 3H VBL and in absence of VRP in 2SC/20 cell line; details: Mesocricetus auratus
# [18] = Intracellular uptake of drug in presence of 3H VBL and absence of VRPin HET-SR-2SC-LNM cell line; details: Mesocricetus auratus
# [19] = Intracellular uptake of drug in presence of 3H VBL and VRP in 2SC/20 cell line; details: Mesocricetus auratus
# [20] = Intracellular uptake of drug in presence of ADM and absence of VRPin HET-SR-2SC-LNM cell line; details: Mesocricetus auratus
# [21] = Intracellular uptake of drug in presence of ADM and in absence of VRP in 2SC/20 cell line; details: Mesocricetus auratus
# [22] = Intracellular uptake of drug in presence of ADM and VRP in 2SC/20 cell line; details: Mesocricetus auratus
# [23] = Intracellular uptake of drug in presence of ADM and VRP in HET-SR-2SC-LNM cell line; details: Mesocricetus auratus
# [24] = Intracellular uptake of drug in presence of 3H VBL and VRP in HET-SR-2SC-LNM cell line; details: Mesocricetus auratus
# [25] = Index of sensitisation (IS) calculated as mean IC50 for cells incubated with ADM and of HET-SR-2SC-LNM; assay type: functional; method in brief: as §1
# [26] = Index of sensitisation (IS) calculated as mean IC50 for cells incubated with VBL and of HET-SR-2SC-LNM; assay type: functional; method in brief: as §1
# [27] = Cytotoxicity against cell line 2SC/20 of hamster determined by MTT test; details: Mesocricetus auratus
# [28] = Index of sensitisation (IS) calculated as mean IC50 for cells incubated with VBL and of 2SC/2O; assay type: functional; method in brief: as §1
# [29] = Index of sensitisation (IS) calculated as mean IC50 for cells incubated with ADM and of 2SC/2O; assay type: functional; method in brief: as §1
# [30] = Inhibitory concentration against the growth of 2SC/20 cell line after 72 hr of drug exposure by MTT test; assay type: functional, Cricetulus griseus
# Method in brief: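 Syrian hamster embryo fibroblasts (parental line or its colchicine-selected Pgp-positive 2SC/20 subline), grown in DMEM with 5% FBS at 37 °C, 5% CO2; selective agent withdrawn 2 days before use. (3–4) × 10³ cells per well, treated 16 h after plating, exposed 72 h. MTT (2 mg/mL solution) added for 3 h, formazan dissolved in acidified DMSO, absorbance read at 540 nm.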
# [31] = Inhibitory concentration against the growth of HET-SR-2SC-LNM cell line after 72 hr of drug exposure by MTT test; assay type: functional, Cricetulus griseus
# [32] = Partition coefficient (logP); assay type: physicochemical; details: octanol/water
# [33] = Cytotoxicity against cell line HET-SR-2SC-LNM of hamster determined by MTT test; details: Mesocricetus auratus
# [34] = Cytotoxicity against cell line COR/L23R and MRP determined by MTT test; assay type: functional; details: Homo sapiens, COR-L23/R
# Method in brief: as §2, with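 “200 µL. Non-fibroblast lines grown in RPMI-1640 with 5% FBS. MTT 3” for “200 µL. MTT 3”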
# [35] = Cytotoxicity against HET-SR-2SC-LNM cell line of hamster determined by MTT test; details: Mesocricetus auratus
molecule,measurement,setting,value
COc1ccc(CNCCN(C/C=C(\C)CC/C=C(\C)CC/C=C(\C)CC/C=C(\C)CC/C=C(\C)CC/C=C(\C)CC/C=C(\C)CC/C=C(\C)CCC=C(C)C)Cc2ccc(OC)c(OC)c2)cc1OC,IS,[1],2
same,IC50,Homo sapiens [2],45 µM
same,IS,[3],1
same,IS,[4],6
same,IC50,[5],20 µM
same,IC50,[6],> 200 µM
same,IC50,Homo sapiens [7],86 µM
same,IC50,[8],65 µM
same,IC50,[9],> 200 µM
same,IS,[10],4
same,IC50,[11],80 µM
same,IC50,[12],55 µM
same,IC50,K562 [13],250 µM
same,IC50,K562 [14],250 µM
COc1cccc2c1C(=O)c1c(O)c3c(c(O)c1C2=O)C[C@@](O)(C(=O)CO)C[C@@H]3O[C@H]1C[C@H](N)[C@H](O)[C@H](C)O1 [DOXORUBICIN],IC50,[15],0.62 µM
same,IC50,[16],0.052 µM
COc1ccc(CCN(C)CCCC(C#N)(c2ccc(OC)c(OC)c2)C(C)C)cc1OC (configuration not stated) [VERAPAMIL HYDROCHLORIDE],drug uptake,[17],10 pmol/mg protein
same,IS,[1],2
same,drug uptake,[18],22 pmol/mg protein
same,IC50,Homo sapiens [2],230 µM
same,IS,[3],4
same,IS,[4],11
same,IS,[10],11
same,IC50,[12],470 µM
same,drug uptake,[19],23 pmol/mg protein
same,IC50,K562 [13],100 µM
same,drug uptake,[20],235 pmol/30 min
same,IC50,K562 [14],100 µM
same,drug uptake,[21],132 pmol/30 min
same,drug uptake,[22],289 pmol/30 min
same,drug uptake,[23],310 pmol/30 min
same,drug uptake,[24],29 pmol/mg protein
COc1ccc(CNCCN(C/C=C(\C)CC/C=C(\C)CCC=C(C)C)Cc2ccc(OC)c(OC)c2)cc1OC,IS,[25],2
same,IS,[26],6
same,IC50,[27],13 µM
same,IS,[28],12
same,IS,[29],12
same,IC50,[11],35 µM
BLEOMYCIN,IC50,[30],0.517 µM
same,IC50,[31],0.519 µM
CC[C@]1(O)C[C@@H]2CN(CCc3c([nH]c4ccccc34)[C@@](C(=O)OC)(c3cc4c(cc3OC)N(C)[C@H]3[C@@](O)(C(=O)OC)[C@H](OC(C)=O)[C@]5(CC)C=CCN6CC[C@]43[C@@H]65)C2)C1 [VINBLASTINE],IC50,[15],0.246 µM
same,IC50,[16],0.018 µM
COc1ccc(CNCCN(C/C=C(\C)CCC=C(C)C)Cc2ccc(OC)c(OC)c2)cc1OC.Cl,logP,[32],4.51
same,IS,[25],2
same,IC50,Homo sapiens [2],18 µM
same,IC50,[33],15 µM
same,IS,[26],8
same,IC50,[27],10 µM
same,IS,[28],11
same,IC50,Homo sapiens [7],40 µM
same,IC50,[8],55 µM
same,IS,[29],12
same,IC50,[9],25 µM
same,IC50,[12],20 µM
same,IC50,[34],13 µM
same,IC50,K562 [13],125 µM
same,IC50,K562 [14],125 µM
COc1cc2c(c(OC)c1OC)-c1ccc(OC)c(=O)cc1[C@@H](NC(C)=O)CC2 [COLCHICINE],IC50,[15],0.5 µM
same,IC50,[16],0.025 µM
COc1ccc(CNCCNCc2ccc(OC)c(OC)c2)cc1OC,logP,[32],3.78
same,IC50,[27],470 µM
same,IC50,[35],520 µM
